Test results from ChEMBL document CHEMBL3861996, “Arylsulfonamide derivatives of (aryloxy)ethyl pyrrolidines and piperidines as α1-adrenergic receptor antagonist with uro-selective activity” (Bioorg Med Chem, 2016).

Legend:
[1] = biological target: T1, Alpha-1B adrenergic receptor (Homo sapiens, UniProt P35368); assay: Intrinsic activity at human alpha1B adrenergic receptor expressed in CHOK1 cells co-expressing aequorin assessed as inhibition of agonist induced calcium mobilization preincubated for 15 mins followed by agonist addition measured for 20 secs in presence of coelenterazine H by luminescence assay; format: cell-based, CHO-K1
T1 sequence (P35368 whole entry): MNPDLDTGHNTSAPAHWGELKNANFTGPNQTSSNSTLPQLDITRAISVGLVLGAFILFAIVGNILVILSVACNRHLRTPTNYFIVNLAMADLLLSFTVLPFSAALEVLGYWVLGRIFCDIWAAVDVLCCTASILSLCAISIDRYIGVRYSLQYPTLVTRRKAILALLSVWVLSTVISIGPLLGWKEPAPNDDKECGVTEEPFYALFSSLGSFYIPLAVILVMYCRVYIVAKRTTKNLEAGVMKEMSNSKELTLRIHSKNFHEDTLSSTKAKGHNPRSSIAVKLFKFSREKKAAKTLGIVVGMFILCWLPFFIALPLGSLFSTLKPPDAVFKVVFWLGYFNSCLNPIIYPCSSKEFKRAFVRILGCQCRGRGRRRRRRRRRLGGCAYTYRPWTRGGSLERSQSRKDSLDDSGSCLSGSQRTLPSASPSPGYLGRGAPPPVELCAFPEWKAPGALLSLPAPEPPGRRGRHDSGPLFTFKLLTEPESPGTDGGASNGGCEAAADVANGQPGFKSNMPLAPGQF
Method in brief: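 Frozen ready-to-use cells stably expressing α1B receptor and aequorin, resuspended in assay buffer with 5 µM coelenterazine h and rotated overnight at rt in the dark. Diluted to 5000 cells/20 µL. Agonist mode: cells injected onto ligands, light recorded 20 s. Antagonist mode: 15 min with compound at room temperature, then agonist at 3× EC80 final, light recorded 20 s. Mean EC50 from three experiments.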

[2] = biological target: T2, 5-hydroxytryptamine receptor 1A (Homo sapiens) (UniProt P08908); assay: Displacement of [3H]-8-OH-DPAT from human 5-HT1A receptor expressed in CHO-K1 cell membranes at 1 uM after 1 hr by micro beta2 scintillation counting analysis
T2 sequence (whole entry): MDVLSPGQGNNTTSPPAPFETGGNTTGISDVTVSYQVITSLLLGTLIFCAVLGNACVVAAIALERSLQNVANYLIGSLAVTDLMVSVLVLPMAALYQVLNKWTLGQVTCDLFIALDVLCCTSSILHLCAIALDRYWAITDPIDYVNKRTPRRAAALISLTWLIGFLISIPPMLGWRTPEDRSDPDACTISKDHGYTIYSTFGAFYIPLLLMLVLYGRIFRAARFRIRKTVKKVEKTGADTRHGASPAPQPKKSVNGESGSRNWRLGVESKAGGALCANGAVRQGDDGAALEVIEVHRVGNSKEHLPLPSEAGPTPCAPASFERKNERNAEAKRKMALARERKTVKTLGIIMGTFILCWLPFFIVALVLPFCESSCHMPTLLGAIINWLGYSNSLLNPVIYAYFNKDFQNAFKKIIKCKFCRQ
Method in brief: (§1)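 Membranes of CHO-K1 cells stably expressing human 5-HT1A or 5-HT7 receptor. Buffer 50 mM Tris–HCl, 0.1 mM EDTA, 10 mM MgCl2. Each compound screened at final 10 µM and 1 µM. Incubation at 37 °C, 1 h for 5-HT1A and 2 h for 5-HT7. Non-specific binding defined with 10 µM 5-HT (5-HT1A) or 10 µM methiothepine (5-HT7). Output is percent inhibition of specific binding.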

[3] = biological target: 5-hydroxytryptamine receptor 7 (Homo sapiens) (UniProt P34969); assay: Displacement of [3H]-LSD from human 5-HT7 receptor expressed in CHO-K1 cell membranes at 1 uM after 2 hr by micro beta2 scintillation counting analysis; method in brief: as §1
Sequence of 5-hydroxytryptamine receptor 7 (Homo sapiens) (P34969 whole entry): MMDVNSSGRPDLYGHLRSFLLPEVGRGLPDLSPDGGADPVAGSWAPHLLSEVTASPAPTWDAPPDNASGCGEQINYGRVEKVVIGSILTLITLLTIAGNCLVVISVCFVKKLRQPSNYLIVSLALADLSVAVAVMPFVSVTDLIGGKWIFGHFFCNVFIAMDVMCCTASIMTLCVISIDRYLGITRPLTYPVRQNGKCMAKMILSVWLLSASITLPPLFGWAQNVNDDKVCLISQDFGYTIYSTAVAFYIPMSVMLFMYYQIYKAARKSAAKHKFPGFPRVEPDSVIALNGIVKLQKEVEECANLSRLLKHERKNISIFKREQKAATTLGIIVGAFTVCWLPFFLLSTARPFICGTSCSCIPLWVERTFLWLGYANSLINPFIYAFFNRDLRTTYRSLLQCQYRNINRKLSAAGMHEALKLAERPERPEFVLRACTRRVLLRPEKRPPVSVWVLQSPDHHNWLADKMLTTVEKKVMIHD

[4] = biological target: 5-hydroxytryptamine receptor 7 (Homo sapiens) (UniProt P34969); assay: Displacement of [3H]-LSD from human 5-HT7 receptor expressed in CHO-K1 cell membranes at 10 uM after 2 hr by micro beta2 scintillation counting analysis; conditions: 0.1 uM, in the assay text read “at 0.1 uM” for “at 10 uM”; method in brief: as §1
Rattus norvegicus [5] = assay: Hypotensive activity in normotensive anesthetized Wistar rat assessed as decrease in systolic blood pressure at 5 mg/kg, iv administered as single dose measured 60 mins post dose relative to control; format: functional; conditions: 1 h
Method in brief: (§2)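 Male Wistar rats (200–250 g), groups of six, anaesthetized with thiopental 70 mg/kg ip. Left carotid artery cannulated with heparinized saline-filled tubing for pressure recording. Compounds dissolved in water and given once iv. Blood pressure taken at 0 min (control) and over 60 min afterward. Data as mean ± SEM, analysed by one-way ANOVA with Dunnett's test against 0 min.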

Rattus norvegicus [6] = assay: Hypotensive activity in normotensive anesthetized Wistar rat assessed as decrease in systolic blood pressure at 2 mg/kg, iv administered as single dose measured 60 mins post dose relative to control; format: functional; conditions: 1 h; method in brief: as §2
Rattus norvegicus [7] = assay: Hypotensive activity in normotensive anesthetized Wistar rat assessed as decrease in diastolic blood pressure at 5 mg/kg, iv administered as single dose measured 60 mins post dose relative to control; format: functional; conditions: 1 h; method in brief: as §2
Rattus norvegicus [8] = assay: Hypotensive activity in normotensive anesthetized Wistar rat assessed as decrease in diastolic blood pressure at 2 mg/kg, iv administered as single dose measured 60 mins post dose relative to control; format: functional; conditions: 1 h; method in brief: as §2

| EC50 [1] [nM] | inhibition [2] [%] | inhibition [3] [%] | inhibition [4] [%] | SMILES | inhibition in vivo at 5 mg/kg (Rattus norvegicus [5]) [%] | inhibition in vivo at 2 mg/kg (Rattus norvegicus [6]) [%] | inhibition in vivo at 5 mg/kg (Rattus norvegicus [7]) [%] | inhibition in vivo at 2 mg/kg (Rattus norvegicus [8]) [%] |
| --- | --- | --- | --- | --- | --- | --- | --- | --- |
| 15.5 |  |  |  | COc1ccccc1OCCN1CCC(CNS(=O)(=O)c2cccc(Cl)c2)CC1 |  |  |  |  |
| 599 | 72 | 52 | 16 | COc1ccc(S(=O)(=O)NCC2CCN(CCOc3ccccc3OC)CC2)cc1OC |  |  |  |  |
| 105 | 61 | 91 | 51 | CC(C)Oc1ccccc1OCCN1CCC(CNS(=O)(=O)c2cccc3cccnc23)CC1 |  |  |  |  |
| 515 | 78 | 89 | 54 | COc1ccccc1OCCN1CCC(CNS(=O)(=O)c2cncc3ccccc23)CC1 |  |  |  |  |
| 42.1 | 59 | 90 | 45 | CC(C)Oc1ccccc1OCCN1CCC(CNS(=O)(=O)c2cccc(Cl)c2F)CC1 | 2 to 5 | 7 |  |  |
| 14.1 |  |  |  | COc1ccccc1OCCN1CCC(CNS(=O)(=O)c2cccc(Cl)c2F)CC1 |  |  |  |  |
| 461 |  |  |  | COc1ccc(S(=O)(=O)NC2CCN(CCOc3ccccc3OC)CC2)cc1OC |  |  |  |  |
| 12.7 |  |  |  | COc1ccccc1OCCN1CCC(CNS(=O)(=O)c2cc(Cl)ccc2F)CC1 |  |  |  |  |
| 608 | 69 | 87 | 41 | COc1ccccc1OCCN1CCC(NS(=O)(=O)c2cncc3ccccc23)CC1 | 6 to 11 | 4 to 10 | 2 to 8 | 4 to 8 |
